Experimental data pooled from the literature.
Target: Serine/threonine-protein kinase WNK2 (WNK2, Homo sapiens, UniProt Q9Y3S1)

For CCN(CC)CCNC(=O)c1c(C)[nH]c(/C=C2\C(=O)Nc3ccc(F)cc32)c1C, the inhibition was 23% (enzyme activity, inhibitor; 10 µM).
For CC(=O)N1CCC(c2ccc(C(=O)NC(=N)N)cc2C(F)(F)F)CC1, the remaining binding was 98% (cell-free assay, competition with immobilised ligand; 1 µM).
Cc1ccc(Nc2nccc(N(C)c3ccc4c(C)n(C)nc4c3)n2)cc1S(N)(=O)=O gave an inhibition of 26% (enzyme activity, inhibitor; 10 µM).
For CNC(=O)Nc1ccc2c(c1)[C@@]1(CC2)OC(=O)N(CC(=O)N(Cc2ccc(F)cc2)[C@@H](C)C(F)(F)F)C1=O, the remaining binding was 59% (cell-free assay, competition with immobilised ligand; 1 µM).
For O=C(Nc1cnn(-c2csc(C(=O)NC3COC3)c2)c1)Nc1ccccc1Cl, the remaining activity was 96.3% (enzyme activity, inhibitor; 5 µM).
The remaining signal of O=C1Nc2ccc(Cl)cc2C1=Cc1cc(Cl)c(O)c(Cl)c1 is reported as 115% (cell-free assay; 0.5 µM).
Cc1cc(NC(=O)c2cccc3cc(-c4cccc5[nH]nc(N)c45)ccc23)ccc1F gave an activity vs control of 98% (enzyme activity, inhibitor; 0.1 µM).
The inhibition of CNC(=O)c1cc(Oc2ccc(NC(=O)Nc3ccc(Cl)c(C(F)(F)F)c3)cc2)ccn1 is reported as 13% (enzyme activity, inhibitor; 10 µM).
CC(C)(C)c1nc2c(s1)c1nc(N)ncc1c1ccc(NS(=O)(=O)c3c(F)cccc3F)c(F)c12 gave a remaining activity of 101% (enzyme activity, inhibitor, radiometric; 1 µM).
O=C(NC[C@@H]1[C@H]2CN(C(=O)OCc3cc(C(F)(F)F)cc(C(F)(F)F)c3)C[C@@H]12)c1ccc2[nH]nnc2c1 gave a remaining binding of 84% (cell-free assay, competition with immobilised ligand; 1 µM).
CN(c1nccc(-c2cnn3ncccc23)n1)C1CC1 gave a remaining binding of 100% (binding; 1 µM).
COc1cc(Cl)c(C(=O)N[C@@H](CN[C@H]2CC[C@@H](N)CC2)Cc2ccc(C#N)cc2)cc1-c1ccc(CN[C@H](C)c2ccc(C)cc2)o1 gave a remaining activity of 101% (enzyme activity, inhibitor; 1 µM).
Cc1ccc(NC(=O)c2ccc(C)c(C(F)(F)F)c2)cc1C#Cc1nn(C2CCC(O)CC2)c2ncnc(N)c12 (stereo not drawn) gave a remaining signal of 105% (cell-free assay; 10 µM).
CCCOc1ccc(OC)c(F)c1C(=O)c1ccc(C(=O)N[C@@H]2CNC[C@H]2NC(=O)c2ccc3[nH]ncc3c2)cc1 has a remaining activity of 92% (enzyme activity, inhibitor; 10 µM).
The remaining binding of CN([C@@H]1CCc2c(CC(=O)O)c3ccccc3n2C1)S(=O)(=O)c1ccc(F)cc1 is reported as 92% (cell-free assay, competition with immobilised ligand; 1 µM).
The remaining activity of Cc1sc(C(=O)NC2COC2)cc1-n1cc(NC(=O)Nc2c(F)cccc2Cl)cn1 is reported as 91.1% (enzyme activity, inhibitor; 10 µM).
The remaining activity of CC(C)(O)[C@H]1CC[C@H](Nc2ccc3ncc(-c4cccc(C(F)(F)F)c4)n3n2)CC1 is reported as 86.2% (enzyme activity, inhibitor; 1 µM).
O=C(Nc1cnc(Oc2ccc(F)cc2)nc1)N1CCc2ncccc2[C@@H]1c1ccc(F)cc1 has a remaining binding of 79% (cell-free assay, competition with immobilised ligand; 1 µM).
